GRIN3A LBD mod: binders of NR3A ligand-binding domain, primary screen, biophysical, differential scanning fluorimetry, uHTS. Glutamate receptor ionotropic, NMDA 3A (GRIN3A) ligand-binding domain. NR3A LBD differential scanning fluorimetry, Tm shift; 0% = protein alone, 100% = glycine-bound protein. Tm shift relative to glycine control, % at 25 µM. 340,000 compounds, 2.5% hits;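 active = melting temperature shift of at least 10% of the positive control shift, at one fixed dose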
PAFAH1B3 inh: PAFAH1B3 enzyme inhibitors, primary screen, biochemical, fluorescence polarization, human; Platelet-activating factor acetylhydrolase IB subunit alpha1 (Homo sapiens), Q15102; recombinant PAFAH1B3, FP-rhodamine probe; inhibition, % at 3.39 µM; 340,000 compounds, 0.28% hits;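 active = inhibition above the screen-wide average of all tested compounds plus 3 SD, cut at about 25% in these data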;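 also: 0% = enzyme with DMSO only and 100% = wells lacking PAFAH1B3 protein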
pPAFAH FP inh: pPAFAH enzyme inhibitors, primary screen, biochemical, fluorescence polarization, human; 330,000 compounds, 1.5% hits; Platelet-activating factor acetylhydrolase (Homo sapiens), Q13093; recombinant pPAFAH, FP-rhodamine probe fluorescence polarization; inhibition, % at 3.39 µM; AID 463082, 2010;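 active = inhibition above the mean inhibition across the screen plus 3 SD, cut at about 25% in these data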;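 also: inhibitors block binding of the rhodamine activity-based probe so polarization drops; 0% = enzyme with DMSO and 100% = wells lacking pPAFAH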
PAFAH2 FP inh: PAFAH2 enzyme inhibitors, primary screen, biochemical, fluorescence polarization, human. inhibition, % at 3.39 µM. recombinant PAFAH2, FP-rhodamine activity probe. Platelet-activating factor acetylhydrolase 2, cytoplasmic (Homo sapiens), Q99487. AID 492956, 2010. 340,000 compounds, 0.99% hits;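 active = inhibition above the mean over all tested compounds plus 3 SD, cut at about 30% in these data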;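 also: inhibitors block probe labeling of enzyme so polarization drops; 0% = enzyme with DMSO and 100% = wells lacking PAFAH2 protein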
PAFAH1B2 FP inh: PAFAH1B2 enzyme inhibitors, primary screen, biochemical, fluorescence polarization, human; Platelet-activating factor acetylhydrolase IB subunit alpha2 (Homo sapiens), P68402; recombinant PAFAH1B2, FP-rhodamine activity probe; inhibition, % at 3.39 µM; 340,000 compounds, 1.2% hits; AID 492953, 2010;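 active = inhibition above the mean of all tested compounds plus 3 SD, cut at about 24% in these data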;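 also: 0% = enzyme with DMSO and 100% = wells lacking PAFAH1B2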
UCH37 inh: inhibitors of human UCH37 deubiquitinase, primary screen, biochemical, Ub-AMC cleavage, fluorescence. AID 588478, 2011. 330,000 compounds, 0.33% hits. purified proteasome/UCH37. inhibition, % (no concentration beside the values);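 active = mean inhibition over replicate wells above about 20%, limit read from the data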;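 also: 0% = compound-free wells with enzyme and 100% = wells lacking proteasome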
Target sequence (Q9Y5K5 whole entry, looked up): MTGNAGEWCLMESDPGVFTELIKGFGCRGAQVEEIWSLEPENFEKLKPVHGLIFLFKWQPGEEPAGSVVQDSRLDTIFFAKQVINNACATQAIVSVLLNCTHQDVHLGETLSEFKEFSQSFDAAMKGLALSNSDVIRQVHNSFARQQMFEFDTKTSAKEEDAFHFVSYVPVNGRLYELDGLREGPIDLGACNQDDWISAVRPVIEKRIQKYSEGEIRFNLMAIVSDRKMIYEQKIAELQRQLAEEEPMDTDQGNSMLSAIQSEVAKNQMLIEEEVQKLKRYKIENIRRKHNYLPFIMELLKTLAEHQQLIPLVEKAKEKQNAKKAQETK
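Material: Human UCH37 enzyme supplied as purified proteasome complex | Schedule: 30 min compound-proteasome preincubation then 25 min substrate reaction, room temperature | Detection: AMC fluorescence from Ub-AMC cleavage, excitation 355 nm, emission 460 nm | Benchmarks: Wells without proteasome as full block, compound-free enzyme plus substrate as uninhibited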
Active calls of the source: *; i = inactive; x = not tested or not shown. Only some compounds are listed: those with a hit (about 4.8% of all), similar ones and a draw of the others.

SMILES | GRIN3A LBD mod | PAFAH1B3 inh | pPAFAH FP inh | PAFAH2 FP inh | PAFAH1B2 FP inh | UCH37 inh
CC(C)=CCc1c(O)cc2c(c1O)C(=O)CC(c1ccc(O)cc1)O2 (stereo not given) | 26.3* | 4.2 | -2.1 | -4.4 | 1.2 | 2.8
NC(=N[N+](=O)[O-])N1CCN(C(=O)Oc2ccccc2)CC1 | x | x | x | x | x | 3.6
COc1nc(NC(C)C)nc(NC(C)C)n1 | 0.8 | 8.8 | 3.2 | -3.8 | 2.8 | 30.5*
COc1ccc(C=NN=C(N)N)cc1 | x | x | x | x | x | 1.9
CC/C(=N\N1CCCCCC1)c1c(O)n(-c2ccc(C)cc2)c(=O)[nH]c1=O | 21.3* | 2.9 | 2.6 | 3.0 | 0.9 | 4.3
O=c1[nH]c(O)c(/C=C2/C=CC(c3cc(Cl)ccc3Cl)=N2)c(=O)[nH]1 | -2.6 | 47.6* | 9.9 | 23.3 | 76.4* | 7.2
C[C@]12CC[C@@H](O)CC1=CC(=O)C1C2CC[C@]2(C)C(=O)CCC12 (stereo not given in full) | 11.2* | 8.9 | -1.5 | 10.7 | 4.9 | x
CCC(C)/C=C(C)/C=C/C1=CC2=C(Cl)C(=O)C(C)(OC(C)=O)C(=O)C2=CO1 (stereo not given) | 0.8 | 17.1 | 32.2* | 22.3 | 20.6 | 3.3
O=C1NC(=O)N(CCNc2ncc(C(F)(F)F)cc2Cl)C(=O)C1C=NOCc1c(F)cccc1Cl (stereo not given) | x | x | x | x | x | -2.6
CC(C)CC(=NO)c1cn(C)c2ccccc12 | x | x | x | x | x | 3.9
Cc1cc(Br)c(NC(=O)COn2nnc3ccc(S(C)(=O)=O)cc32)c(Br)c1 | 1.2 | 7.6 | 2.4 | -3.2 | -0.5 | -0.4
COCCCn1c(N)c(C(=O)OCCOC)c2nc3ccccc3nc21 | 0.0 | 10.5 | 2.2 | 1.1 | -2.7 | i
CCC1(c2ccccc2)C(=O)NC(=S)NC1=O | 11.2* | 5.1 | x | -2.6 | -3.9 | x
O=[N+]([O-])c1ccc2c(c1)C(c1ccccc1)=NCCN2 | 2.1 | 2.6 | 7.7 | 3.0 | 4.3 | 4.4
CCn1nc(-c2ccccc2)nc2c(=O)n(C)c(=O)nc1-2 | -3.4 | 69.8* | 9.0 | 57.7* | 39.0* | 98.7*
CCCN1CCc2cccc3c2[C@H]1Cc1ccc(O)c(O)c1-3 | -0.5 | 16.1 | 33.7* | -6.7 | 2.8 | -2.6
CN(C)c1ccc(/C=C2/C(=NO)C3CCN2CC3)cc1 | x | x | x | x | x | 8.8
Cc1ccccc1NP(=O)(Oc1ccccc1F)Oc1ccccc1F | 11.2* | -2.2 | -1.1 | 0.2 | -0.5 | 1.9
COc1ccccc1NC(=O)COC(=O)c1cc(C)n(C2CC2)c1C | 0.5 | 2.1 | 3.3 | 4.4 | 2.1 | 1.4
O=C(Cn1ncc2c3ccccc3n(Cc3ccc(F)cc3)c2c1=O)N1CCC2(CC1)OCCO2 | -0.9 | 0.8 | 31.5* | 6.0 | 2.8 | -2.7
Cc1cccc(NP(=O)(Oc2ccccc2)Oc2ccccc2)c1C | -1.2 | 5.5 | 3.8 | 2.3 | -2.7 | 4.1
COC(=O)c1ccc(NC(=O)CSc2nc3ccc(N4C(=O)C5C6C=CC(C6)C5C4=O)cc3s2)cc1 (stereo not given) | 12.1* | -0.1 | 0.8 | -2.6 | -1.2 | -1.8
O=C(Nc1ccc(Cl)cc1)O/N=C(\c1ccccc1)c1ccccn1 | 11.1* | 0.2 | 2.0 | -1.8 | -2.3 | x
COC(=O)C1=C(c2cccc(C#N)c2)C[C@@H]2CC[C@H]1N2C(=O)NCCOc1ccccc1 | -3.6 | 6.2 | 3.4 | 5.7 | 6.2 | 0.0
CN1CCN(c2ccc(S(C)(=O)=O)cc2[N+](=O)[O-])CC1 | -3.4 | 0.9 | -0.4 | -3.2 | -0.5 | 4.1
COc1cc(Br)cc(CN2CCN(C)CC2)c1O | 11.1* | 4.0 | 6.5 | 5.2 | 2.6 | 0.3
CC(C)CC12CN3CCN(CC(C3)C1O)C2 (stereo not given) | 1.9 | 2.3 | -5.8 | -4.9 | -1.2 | 2.1
CCCC(C)n1[nH]c(=O)c2c1NC(=O)CSC2c1ccccc1 (stereo not given) | -0.2 | 3.5 | 2.5 | 4.9 | 4.5 | 3.1
C=CCCC1(C2=CCCCC2)C(=O)NC(=O)NC1=O | 15.4* | 3.1 | x | -2.7 | 7.6 | x

Screening results deposited in PubChem BioAssay by several laboratories.
